What all share (type): functional
For experiment [1], the system named is Rattus norvegicus. The experiment can be described thus: Inhibition of egg albumin-induced allergic bronchospasm in sensitized, spontaneously breathing and anesthesized Harlan-Wistar rat assessed as drop in mean arterial blood pressure at 2 mg/kg, iv administered 1 min prior to antigen challenge (reference value: 49.7+/- 1.9 %). A digest of the protocol:
(§1)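 Male Harlan-Wistar rats (225–275 g) were sensitized with EA im (1 mg/rat) plus pertussis vaccine ip. After 13–15 days they were urethane-anesthetized (1.5 g/kg ip). Drug was given intraduodenally in methocel or iv in saline, then EA 2 mg/rat iv. Pulmonary ventilation pressure and mean arterial pressure were recorded. Individual responses were compared with a separate vehicle-control group mean; 4–15 rats/group.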

The subject of experiment [2] is Rattus norvegicus. In words: Inhibition of egg albumin-induced allergic bronchospasm in sensitized, spontaneously breathing and anesthesized Harlan-Wistar rat assessed as inhibition of control allergic bronchospasm response at 2 mg/kg, iv administered 1 min prior to antigen challenge. A digest of the protocol: as §1
In experiment [3] the test system is Rattus norvegicus. In words: Inhibition of egg albumin-induced allergic bronchospasm in sensitized, spontaneously breathing and anesthesized Harlan-Wistar rat assessed as inhibition of control allergic hypotension response at 2 mg/kg, iv administered 1 min prior to antigen challenge. The gist of the method: as §1
Experiment [4] relates to Rattus norvegicus. In words: Antiallergic activity against egg albumin-induced anaphylaxis in iv dosed sensitized rat compound administered 15 mins prior to antigen challenge as single dose by passive cutaneous anaphylaxis test. A digest of the protocol: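 Male Sprague–Dawley or Wistar rats (100–150 g) were passively sensitized by two intradermal dilutions of rat anti-egg-albumin serum, which was mainly IgE and raised with EA im (10 mg/kg) plus killed pertussis vaccine iv. After 48 h, drug or vehicle was given. Rats were then challenged iv with EA plus Evans Blue (25 mg/kg each). Spot diameter was read 20–30 min later; ≥5 rats/compound. % inhibition was calculated versus control mean diameter.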

Experiment [5] relates to Mast cell. In words: Inhibition of histamine release in Sprague-Dawley rat peritoneal mast cells at 1.25 uM after 10 mins by fluorimetry relative to control. A digest of the protocol:
(§2)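 Peritoneal lavage cells from male Sprague–Dawley rats (200–300 g) were sensitized for 2 h at 37 °C in rat anti-EA serum with heparin. Cells were resuspended in buffered HBSS and challenged with EA. Drug was added together with antigen. After 10 min incubation, histamine was measured fluorimetrically. % inhibition was calculated versus release without drug.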

Experiment [6] relates to Mast cell. In words: Inhibition of histamine release in Sprague-Dawley rat peritoneal mast cells at 5 uM after 10 mins by fluorimetry relative to control. The gist of the method: as §2
Experiment [7] deals with Mast cell. The experiment can be described thus: Inhibition of histamine release in Sprague-Dawley rat peritoneal mast cells at 20 uM after 10 mins by fluorimetry relative to control. The gist of the method: as §2
In experiment [8] the test system is Rattus norvegicus. In words: Inhibition of egg albumin-induced allergic bronchospasm in sensitized, spontaneously breathing and anesthesized Harlan-Wistar rat assessed as drop in pulmonary arterial blood pressure at 2 mg/kg, iv administered 1 min prior to antigen challenge (reference value: 36.4 +/- 3.5 %). A digest of the protocol: as §1
Experiment [9] has as its system Rattus norvegicus. In words: Inhibition of egg albumin-induced allergic bronchospasm in sensitized, spontaneously breathing and anesthesized Harlan-Wistar rat assessed as drop in pulmonary arterial blood pressure at 1.56 mg/kg administered intraduodenally 15 min prior to antigen challenge (reference value: 32.2 +/- 4.7 %). The note with it: route intraduodenal. A digest of the protocol:
as §1

Experiment [10] has as its system Rattus norvegicus. The experiment can be described thus: Inhibition of egg albumin-induced allergic bronchospasm in sensitized, spontaneously breathing and anesthesized Harlan-Wistar rat assessed as drop in mean arterial blood pressure at 50 mg/kg administered intraduodenally 15 min prior to antigen challenge (reference value: 46.3 +/- 3.5 %). The note with it: route intraduodenal. The gist of the method:
as §1

The test system of experiment [11] is Rattus norvegicus. In words: Inhibition of egg albumin-induced allergic bronchospasm in sensitized, spontaneously breathing and anesthesized Harlan-Wistar rat assessed as drop in mean arterial blood pressure at 12.5 mg/kg administered intraduodenally 15 min prior to antigen challenge (reference value: 46.3 +/- 3.5 %). The settings on record: route intraduodenal. The gist of the method: as §1

The subject of experiment [12] is Rattus norvegicus. The experiment can be described thus: Inhibition of egg albumin-induced allergic bronchospasm in sensitized, spontaneously breathing and anesthesized Harlan-Wistar rat assessed as drop in mean arterial blood pressure at 6.25 mg/kg administered intraduodenally 15 min prior to antigen challenge (reference value: 46.3 +/- 3.5 %). The settings on record: route intraduodenal. A digest of the protocol:
as §1

The subject of experiment [13] is Rattus norvegicus. In words: Inhibition of egg albumin-induced allergic bronchospasm in sensitized, spontaneously breathing and anesthesized Harlan-Wistar rat assessed as drop in mean arterial blood pressure at 3.125 mg/kg administered intraduodenally 15 min prior to antigen challenge (reference value: 46.3 +/- 3.5 %). The settings on record: route intraduodenal. A digest of the protocol: as §1

The subject of experiment [14] is Rattus norvegicus. The experiment can be described thus: Inhibition of egg albumin-induced allergic bronchospasm in sensitized, spontaneously breathing and anesthesized Harlan-Wistar rat assessed as drop in mean arterial blood pressure at 1.56 mg/kg administered intraduodenally 15 min prior to antigen challenge (reference value: 46.3 +/- 3.5 %). The settings on record: route intraduodenal. The gist of the method:
as §1

In experiment [15] the test system is Rattus norvegicus. The experiment can be described thus: Inhibition of egg albumin-induced allergic bronchospasm in sensitized, spontaneously breathing and anesthesized Harlan-Wistar rat assessed as inhibition of control allergic bronchospasm response at 50 mg/kg administered intraduodenally 15 min prior to antigen challenge. The note with it: route intraduodenal. The gist of the method:
as §1

For experiment [16], the system named is Rattus norvegicus. The experiment can be described thus: Inhibition of egg albumin-induced allergic bronchospasm in sensitized, spontaneously breathing and anesthesized Harlan-Wistar rat assessed as inhibition of control allergic bronchospasm response at 12.5 mg/kg administered intraduodenally 15 min prior to antigen challenge. The settings on record: route intraduodenal. A digest of the protocol: as §1

Experiment [17] concerns Rattus norvegicus. In words: Inhibition of egg albumin-induced allergic bronchospasm in sensitized, spontaneously breathing and anesthesized Harlan-Wistar rat assessed as inhibition of control allergic bronchospasm response at 6.25 mg/kg administered intraduodenally 15 min prior to antigen challenge. The settings on record: route intraduodenal. A digest of the protocol:
as §1

Experiment [18] concerns Rattus norvegicus. The experiment can be described thus: Inhibition of egg albumin-induced allergic bronchospasm in sensitized, spontaneously breathing and anesthesized Harlan-Wistar rat assessed as inhibition of control allergic bronchospasm response at 3.125 mg/kg administered intraduodenally 15 min prior to antigen challenge. The note with it: route intraduodenal. The gist of the method:
as §1

The test system of experiment [19] is Rattus norvegicus. The experiment can be described thus: Inhibition of egg albumin-induced allergic bronchospasm in sensitized, spontaneously breathing and anesthesized Harlan-Wistar rat assessed as inhibition of control allergic bronchospasm response at 1.56 mg/kg administered intraduodenally 15 min prior to antigen challenge. The note with it: route intraduodenal. The gist of the method: as §1

Experiment [20] deals with Rattus norvegicus. In words: Inhibition of egg albumin-induced allergic bronchospasm in sensitized, spontaneously breathing and anesthesized Harlan-Wistar rat assessed as inhibition of control allergic hypotension response at 50 mg/kg administered intraduodenally 15 min prior to antigen challenge. The note with it: route intraduodenal. The gist of the method: as §1
For experiment [21], the system named is Rattus norvegicus. The experiment can be described thus: Inhibition of egg albumin-induced allergic bronchospasm in sensitized, spontaneously breathing and anesthesized Harlan-Wistar rat assessed as inhibition of control allergic hypotension response at 12.5 mg/kg administered intraduodenally 15 min prior to antigen challenge. The settings on record: route intraduodenal. The gist of the method: as §1

Experiment [22] concerns Rattus norvegicus. The experiment can be described thus: Inhibition of egg albumin-induced allergic bronchospasm in sensitized, spontaneously breathing and anesthesized Harlan-Wistar rat assessed as inhibition of control allergic hypotension response at 6.25 mg/kg administered intraduodenally 15 min prior to antigen challenge. The note with it: route intraduodenal. The gist of the method:
as §1

Experiment [23] has as its system Rattus norvegicus. In words: Inhibition of egg albumin-induced allergic bronchospasm in sensitized, spontaneously breathing and anesthesized Harlan-Wistar rat assessed as inhibition of control allergic hypotension response at 3.125 mg/kg administered intraduodenally 15 min prior to antigen challenge. The note with it: route intraduodenal. The gist of the method:
as §1

In experiment [24] the test system is Rattus norvegicus. The experiment can be described thus: Inhibition of egg albumin-induced allergic bronchospasm in sensitized, spontaneously breathing and anesthesized Harlan-Wistar rat assessed as inhibition of control allergic hypotension response at 1.56 mg/kg administered intraduodenally 15 min prior to antigen challenge. The settings on record: route intraduodenal. A digest of the protocol: as §1

The test system of experiment [25] is Rattus norvegicus. In words: Inhibition of egg albumin-induced allergic bronchospasm in sensitized, spontaneously breathing and anesthesized Harlan-Wistar rat assessed as inhibition of control allergic bronchospasm response compound administered intraduodenally 15 min prior to antigen challenge. The gist of the method:
as §1

In experiment [26] the test system is Rattus norvegicus. The experiment can be described thus: Inhibition of egg albumin-induced allergic bronchospasm in sensitized, spontaneously breathing and anesthesized Harlan-Wistar rat assessed as inhibition of control allergic hypotension response compound administered intraduodenally 15 min prior to antigen challenge. The settings on record: in the assay text read “bronchospasm response” for “hypotension response”. The gist of the method: as §1

The subject of experiment [27] is Rattus norvegicus. The experiment can be described thus: Inhibition of egg albumin-induced allergic bronchospasm in sensitized, spontaneously breathing and anesthesized Harlan-Wistar rat assessed as drop in pulmonary arterial blood pressure at 50 mg/kg administered intraduodenally 15 min prior to antigen challenge (reference value: 32.2 +/- 4.7 %). The note with it: route intraduodenal. The gist of the method: as §1

In experiment [28] the test system is Rattus norvegicus. The experiment can be described thus: Inhibition of egg albumin-induced allergic bronchospasm in sensitized, spontaneously breathing and anesthesized Harlan-Wistar rat assessed as drop in pulmonary arterial blood pressure at 12.5 mg/kg administered intraduodenally 15 min prior to antigen challenge (reference value: 32.2 +/- 4.7 %). The note with it: route intraduodenal. A digest of the protocol: as §1

Experiment [29] has as its system Rattus norvegicus. The experiment can be described thus: Inhibition of egg albumin-induced allergic bronchospasm in sensitized, spontaneously breathing and anesthesized Harlan-Wistar rat assessed as drop in pulmonary arterial blood pressure at 6.25 mg/kg administered intraduodenally 15 min prior to antigen challenge (reference value: 32.2 +/- 4.7 %). The note with it: route intraduodenal. A digest of the protocol: as §1

For experiment [30], the system named is Rattus norvegicus. The experiment can be described thus: Inhibition of egg albumin-induced allergic bronchospasm in sensitized, spontaneously breathing and anesthesized Harlan-Wistar rat assessed as drop in pulmonary arterial blood pressure at 3.125 mg/kg administered intraduodenally 15 min prior to antigen challenge (reference value: 32.2 +/- 4.7 %). The settings on record: route intraduodenal. The gist of the method: as §1

A word on the inhibition in vivo: it is the share of the control response that was lost under treatment. As usually defined, the ED50 is the dose that gives a 50% effect, or the effect in half of the subjects. Usually inhibition stands for the relative decrease from the control value, in per cent. Turning to `O=C([O-])c1cc(=O)c2c(OCC(O)COc3cccc4oc(C(=O)[O-])cc(=O)c34)cccc2o1.[Na+].[Na+]` [CROMOLYN SODIUM], the inhibition in vivo at 2 mg/kg turned out to be 38.8% in the experiment with Rattus norvegicus [1], 63.8% with Rattus norvegicus [2], 22.4% in the experiment on Rattus norvegicus [3] and 13% in the experiment with Rattus norvegicus [8]. Moreover, the ED50 in the experiment on Rattus norvegicus [4] was 0.6 mg/kg. The compound also gave an inhibition at 1.25 µM with Mast cell [5] of 20%. Moreover, testing at 5 µM in the experiment with Mast cell [6] gave an inhibition of 50%. Further, the inhibition at 20 µM in the experiment with Mast cell [7] amounted to 75%.

For the compound `CCCCCCc1sc2nc(C(=O)[O-])nc([O-])c2c1C.O.[Na+].[Na+]`, the inhibition in vivo at 1.56 mg/kg was 42% in the experiment with Rattus norvegicus [9], 63.8% with Rattus norvegicus [14], 9.4% in the experiment with Rattus norvegicus [19] and 0% in the experiment with Rattus norvegicus [24]. The inhibition in vivo at 50 mg/kg was 45% with Rattus norvegicus [10], 61.2% in the experiment with Rattus norvegicus [15], 14% with Rattus norvegicus [20] and 14% in the experiment on Rattus norvegicus [27]. For the same compound, the inhibition in vivo at 12.5 mg/kg turned out to be 55.2% in the experiment on Rattus norvegicus [11], 41% with Rattus norvegicus [16], 0% in the experiment with Rattus norvegicus [21] and 21.6% with Rattus norvegicus [28]. In addition, the inhibition in vivo at 6.25 mg/kg in the experiment with Rattus norvegicus [12] turned out to be 38.4%; in the experiment on Rattus norvegicus [17] it was 34.2%; with Rattus norvegicus [22], 28.8%; with Rattus norvegicus [29], 28%. Moreover, the inhibition in vivo at 3.125 mg/kg worked out at 47.6% with Rattus norvegicus [13], 28.3% in the experiment on Rattus norvegicus [18], 15.4% with Rattus norvegicus [23] and 27.6% with Rattus norvegicus [30]. For the same compound, the inhibition result in the experiment on Rattus norvegicus [25] and in the experiment on Rattus norvegicus [26] was “Dose-dependent effect” each time. The median effective dose (ED50) in the experiment on Rattus norvegicus [25] (intraduodenal) and with Rattus norvegicus [26] (intraduodenal) was 3.8 mg/kg throughout.

(Values after ChEMBL document CHEMBL3244400, “Synthesis of 3,4-dihydro-4-oxothieno[2,3-d]pyrimidine-2-carboxylates, a new series of orally active antiallergy agents” (J Med Chem, 1979).)
